Active and inactive are the calls of the source. The calls are words filed in the database; no cut-off is given here.
What was measured:
HCT-116 = experiment: Cytotoxicity against human HCT116 cells; assay type: functional, cell-based
[1] = molecular target: DNA topoisomerase 2-alpha (Homo sapiens) (UniProt P11388); experiment: Inhibition of topoisomerase 2 by decatenation assay
XRS6 = experiment: Cytotoxicity against Chinese hamster Xrs-6 cells; assay type: cell-based; settings: Cricetulus griseus
Plasmodium falciparum [2] = experiment: Antimalarial activity against chloroquine-sensitive Plasmodium falciparum 3D7 trophozoite stage assessed as growth inhibition at 150 nM after 10 hrs by [3H]-hypoxanthine incorporation assay; assay type: functional, organism-based
How it was run: (§1)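 Synchronous 3D7 rings (~10−16 h post-invasion) or trophozoites (~24−30 h post-invasion), 0.5% parasitemia, 5% hematocrit, exposed 4, 6 or 10 h to compound or 0.04% DMSO vehicle. Cultures are washed, plated in triplicate with 0.5 μCi 3H-hypoxanthine, and incorporation is counted after ~48−72 h. Percent growth is relative to matched vehicle controls, from at least two independent experiments.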

Plasmodium falciparum [3] = experiment: Antimalarial activity against chloroquine-sensitive Plasmodium falciparum 3D7 ring stage assessed as growth inhibition at 150 nM after 10 hrs by [3H]-hypoxanthine incorporation assay; assay type: functional, organism-based; how it was run: as §1
Plasmodium falciparum [4] = experiment: Antimalarial activity against chloroquine-sensitive Plasmodium falciparum 3D7 ring stage assessed as growth inhibition at 75 nM after 10 hrs by [3H]-hypoxanthine incorporation assay; assay type: functional, organism-based; how it was run: as §1
Plasmodium falciparum [5] = experiment: Antimalarial activity against chloroquine-sensitive Plasmodium falciparum 3D7 trophozoite stage assessed as growth inhibition at 75 nM after 10 hrs by [3H]-hypoxanthine incorporation assay; assay type: functional, organism-based; how it was run: as §1
Plasmodium falciparum [6] = experiment: Antimalarial activity against chloroquine-sensitive Plasmodium falciparum 3D7 assessed as growth inhibition after 72 hrs by DAPI staining; assay type: functional, organism-based; settings: 3D7, 72 h
How it was run: (§2)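 P. falciparum 3D7 or Dd2 at 2% or 3% parasitemia, 0.3% hematocrit, exposed 72 h at 37 °C, 5% CO2. Staining with DAPI plus saponin and Triton X-100, 5 h at room temperature in the dark, then confocal imaging and automated counting of parasite spots. Percent inhibition is calculated against DMSO and 2 μM artemisinin controls.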

HEK293 = experiment: Cytotoxicity against human HEK293 cells assessed as growth inhibition after 72 hrs by Alamar blue assay; assay type: cell-based; settings: HEK293, 72 h
How it was run: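 HEK293 adherent cells (3000/well) were incubated with compound for 72 h at 37 °C and 5% CO2. Medium was removed, then 10% Alamar Blue was added for 5−6 h. Fluorescence was read at ex 535/em 590 nm. Inhibition was normalised to DMSO and 10 μM puromycin controls. IC50 came from nonlinear variable-slope regression of % inhibition against log dose.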

Plasmodium falciparum [7] = experiment: Antimalarial activity against chloroquine-sensitive Plasmodium falciparum 3D7 trophozoite stage assessed as growth inhibition at 204 nM after 10 hrs by [3H]-hypoxanthine incorporation assay; assay type: functional, organism-based; how it was run: as §1
[8] = Selectivity index, ratio of IC50 for human HEK293 cells to IC50 for chloroquine-resistant Plasmodium falciparum Dd2; assay type: toxicity, cell-based; settings: read-out: Ratio IC50
[9] = Selectivity index, ratio of IC50 for human HEK293 cells to IC50 for chloroquine-sensitive Plasmodium falciparum 3D7; assay type: toxicity, cell-based; settings: read-out: Ratio IC50
Plasmodium falciparum [10] = experiment: Antimalarial activity against chloroquine-sensitive Plasmodium falciparum 3D7 trophozoite stage assessed as growth inhibition at 408 nM after 10 hrs by [3H]-hypoxanthine incorporation assay; assay type: functional, organism-based; how it was run: as §1
Plasmodium falciparum [11] = experiment: Antimalarial activity against chloroquine-sensitive Plasmodium falciparum 3D7 ring stage assessed as growth inhibition at 204 nM after 10 hrs by [3H]-hypoxanthine incorporation assay; assay type: functional, organism-based; how it was run: as §1
Plasmodium falciparum [12] = experiment: Antimalarial activity against chloroquine-resistant Plasmodium falciparum Dd2 assessed as growth inhibition after 72 hrs by DAPI staining; assay type: functional, organism-based; settings: Dd2, 72 h; how it was run: as §2
Plasmodium falciparum [13] = experiment: Antimalarial activity against chloroquine-sensitive Plasmodium falciparum 3D7 ring stage assessed as growth inhibition at 408 nM after 10 hrs by [3H]-hypoxanthine incorporation assay; assay type: functional, organism-based; how it was run: as §1
Plasmodium berghei [14] = experiment: Antimalarial activity against chloroquine-sensitive Plasmodium berghei ANKA infected in Swiss albino mouse assessed as suppression of parasitemia at 8 mg/kg/day, ip measured on day 2 post infection by Giemsa staining relative to control; assay type: functional; settings: route intraperitoneal
[15] = Half life in mouse liver microsomes at 1 uM after 60 mins; assay type: ADME, Microsome
How it was run: (§3)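 1 μM compound incubated at 37 °C with human or mouse liver microsomes (0.4 mg/mL protein) in 0.1 M phosphate pH 7.4. Reaction started with an NADPH-regenerating system plus MgCl2 and quenched with ice-cold acetonitrile at time points up to 60 min. Parent loss is followed by LC−MS and fitted to exponential decay, giving half-life and in vitro CLint.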

Plasmodium falciparum [16] = experiment: Antimalarial activity against chloroquine-sensitive Plasmodium falciparum 3D7 trophozoite stage assessed as growth inhibition at 180 nM after 10 hrs by [3H]-hypoxanthine incorporation assay; assay type: functional, organism-based
How it was run: (§4)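 Synchronous 3D7 rings (~10−16 h post-invasion) or trophozoites (~24−30 h post-invasion) were used at 0.5% parasitemia and 5% hematocrit. Cultures were exposed to compound or 0.04% DMSO vehicle for 4, 6 or 10 h, then washed. Triplicate wells received 0.5 μCi 3H-hypoxanthine, and incorporation was counted after ~48−72 h. Results are % growth versus matched vehicle controls, from ≥2 independent experiments.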

[17] = Plasma concentration in Swiss mouse at 8 mg/kg, sc administered as suspension measured 1 hr post dose; assay type: ADME, organism-based; design: dose 8 mg/kg, route subcutaneous
How it was run: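 Nonfasted male Swiss outbred mice (26−34 g) received a nominal 8 mg/kg subcutaneously into the dorsal skinfold. The compound was given as a suspension in saline vehicle containing 5−7% DMSO. Blood was taken by cardiac puncture under isoflurane at 0.25, 1 or 4 h, with n = 2 mice per time point, into stabilizer-containing heparinized tubes. Plasma was acetonitrile-precipitated and quantified by UPLC−MS.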

[18] = Intrinsic clearance in mouse liver microsomes assessed as per mg of protein at 1 uM after 60 mins; assay type: ADME, Microsome; settings: read-out: CLH; how it was run: as §3
Plasmodium falciparum [19] = experiment: Antimalarial activity against chloroquine-sensitive Plasmodium falciparum 3D7 ring stage assessed as growth inhibition upto 360 nM after 10 hrs by [3H]-hypoxanthine incorporation assay; assay type: functional, organism-based; how it was run: as §4
[20] = Toxicity in Swiss albino mouse for 4 days; assay type: organism-based; settings: in vivo
How it was run: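 Healthy mice dosed subcutaneously daily for 4 consecutive days, compound in Tween 80/ethanol (7/3 v/v) diluted 10-fold in distilled water (~0.2 mL). Mice are assessed before and after dosing for weight loss >10%, ruffled coat, shaking, severe pallor, reduced activity and behaviour changes.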

Plasmodium berghei [21] = experiment: Antimalarial activity against chloroquine-sensitive Plasmodium berghei ANKA infected in Swiss albino mouse assessed as suppression of parasitemia at 8 mg/kg/day, ip measured on day 1 post infection by Giemsa staining relative to control; assay type: functional; settings: route intraperitoneal
Plasmodium berghei [22] = experiment: Antimalarial activity against chloroquine-sensitive Plasmodium berghei ANKA infected in Swiss albino mouse assessed as suppression of parasitemia at 8 mg/kg/day, ip measured on day 4 post infection by Giemsa staining relative to control; assay type: functional; settings: route intraperitoneal
Plasmodium falciparum [23] = experiment: Antimalarial activity against chloroquine-sensitive Plasmodium falciparum 3D7 trophozoite stage assessed as growth inhibition at 360 nM after 10 hrs by [3H]-hypoxanthine incorporation assay; assay type: functional, organism-based; how it was run: as §4
[24] = Intrinsic clearance in human liver microsomes assessed as per mg of protein at 1 uM after 60 mins; assay type: ADME, Microsome; settings: read-out: CLH; how it was run: as §3
[25] = Half life in human liver microsomes at 1 uM after 60 mins; assay type: ADME, Microsome; how it was run: as §3
Plasmodium berghei [26] = experiment: Antimalarial activity against chloroquine-sensitive Plasmodium berghei ANKA infected in Swiss albino mouse assessed as suppression of parasitemia at 8 mg/kg/day, ip measured on day 3 post infection by Giemsa staining relative to control; assay type: functional; settings: route intraperitoneal

Sequence of DNA topoisomerase 2-alpha (Homo sapiens) (P11388 whole entry): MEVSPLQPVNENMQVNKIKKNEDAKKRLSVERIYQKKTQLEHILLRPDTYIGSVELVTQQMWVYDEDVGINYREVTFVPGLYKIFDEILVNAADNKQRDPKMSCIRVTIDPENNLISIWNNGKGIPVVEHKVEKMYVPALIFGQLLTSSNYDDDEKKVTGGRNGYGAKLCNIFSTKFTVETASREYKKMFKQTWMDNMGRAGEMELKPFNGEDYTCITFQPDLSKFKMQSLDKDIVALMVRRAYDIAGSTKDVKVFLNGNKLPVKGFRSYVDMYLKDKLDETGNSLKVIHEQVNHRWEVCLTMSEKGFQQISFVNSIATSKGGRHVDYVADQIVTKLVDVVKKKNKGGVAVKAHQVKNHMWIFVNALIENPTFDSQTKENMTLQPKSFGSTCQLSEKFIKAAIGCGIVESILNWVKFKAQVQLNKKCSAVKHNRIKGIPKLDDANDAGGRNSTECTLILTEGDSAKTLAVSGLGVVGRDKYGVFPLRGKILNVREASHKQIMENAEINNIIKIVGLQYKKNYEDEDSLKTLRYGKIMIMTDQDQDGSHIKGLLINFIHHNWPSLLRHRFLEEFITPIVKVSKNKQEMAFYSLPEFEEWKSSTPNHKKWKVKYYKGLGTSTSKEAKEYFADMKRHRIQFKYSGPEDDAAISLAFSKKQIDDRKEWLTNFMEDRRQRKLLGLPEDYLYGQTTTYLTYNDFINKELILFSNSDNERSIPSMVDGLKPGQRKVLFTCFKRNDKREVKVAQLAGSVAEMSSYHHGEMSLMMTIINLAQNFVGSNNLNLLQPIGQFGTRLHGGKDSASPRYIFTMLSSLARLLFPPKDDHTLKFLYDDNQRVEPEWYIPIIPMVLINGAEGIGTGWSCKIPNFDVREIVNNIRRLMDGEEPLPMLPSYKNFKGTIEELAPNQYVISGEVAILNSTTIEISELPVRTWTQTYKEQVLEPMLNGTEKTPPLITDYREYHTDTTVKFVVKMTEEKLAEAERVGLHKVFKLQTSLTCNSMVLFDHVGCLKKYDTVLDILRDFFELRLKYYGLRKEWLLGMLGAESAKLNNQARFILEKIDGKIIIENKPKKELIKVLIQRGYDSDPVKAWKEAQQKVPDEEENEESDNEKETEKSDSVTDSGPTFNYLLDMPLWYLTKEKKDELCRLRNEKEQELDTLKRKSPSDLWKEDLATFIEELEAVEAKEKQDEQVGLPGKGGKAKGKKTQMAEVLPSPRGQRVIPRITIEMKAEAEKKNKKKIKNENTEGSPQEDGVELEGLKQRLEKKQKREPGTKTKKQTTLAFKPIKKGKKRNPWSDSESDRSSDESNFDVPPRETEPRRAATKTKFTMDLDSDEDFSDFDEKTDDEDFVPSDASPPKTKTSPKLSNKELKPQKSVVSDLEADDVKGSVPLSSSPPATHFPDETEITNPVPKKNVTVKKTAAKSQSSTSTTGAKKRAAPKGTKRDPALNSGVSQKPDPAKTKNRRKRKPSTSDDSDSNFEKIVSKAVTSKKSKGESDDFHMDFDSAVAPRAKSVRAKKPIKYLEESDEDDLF

Cn1cc2c3c1C(=O)C(N)=CC3=NCC2 [MAKALUVAMINE A]
IC50 (HCT-116): > 170 nM
IC90 [1]: 41000 nM
IC50 (XRS6): 80 nM

Cn1cc2c3c1C(=O)C(N/C=C/c1ccc(O)cc1)=CC3=NCC2 [MAKALUVAMINE E]
IC50 (HCT-116): > 170 nM
IC50 (XRS6): 80 nM

C[C@@H]1CC[C@H]2[C@@H](C)C(=O)O[C@@H]3O[C@@]4(C)CC[C@@H]1[C@]32OO4
growth inhibition (GI) (Plasmodium falciparum [2]): Active
growth inhibition (GI) (Plasmodium falciparum [3]): Active
growth inhibition (GI) (Plasmodium falciparum [4]): Active
growth inhibition (GI) (Plasmodium falciparum [5]): Active

Cn1cc2c3c1C(=O)c1[nH]cc(-c4ccc(O)cc4)c1C3=[N+](C)CC2 [TSITSIKAMMAMINE C TRIFLUROACETATE]
IC50 (Plasmodium falciparum [6]): 13 nM
IC50 (HEK293): 3600 nM
growth inhibition (GI) (Plasmodium falciparum [7]): Active
selectivity ratio [8]: 200
selectivity ratio [9]: 276
growth inhibition (GI) (Plasmodium falciparum [10]): Active
growth inhibition (GI) (Plasmodium falciparum [11]): Active
IC50 (Plasmodium falciparum [12]): 18 nM
growth inhibition (GI) (Plasmodium falciparum [13]): Active

Cn1cc2c3c1C(=O)C(N/C=C/c1ccc(O)cc1)=CC3=[N+](C)CC2.O=C([O-])C(F)(F)F [MAKALUVAMINE G]
IC50 (Plasmodium falciparum [6]): 36 nM
Activity (Plasmodium berghei [14]): 35%
IC50 (HEK293): 2000 nM
selectivity ratio [8]: 51
half-life at 1 µM [15]: 7.4 min
growth inhibition (GI) (Plasmodium falciparum [16]): Active
selectivity ratio [9]: 55
concentration at 1 h [17]: < 40 nM
microsomal CLint at 1 µM [18]: 235 µL/min/mg
growth inhibition (GI) (Plasmodium falciparum [19]): inactive
MTD at 96 h [20]: 8 mg/kg/day
Activity (Plasmodium berghei [21]): 10%
Activity (Plasmodium berghei [22]): 48%
growth inhibition (GI) (Plasmodium falciparum [23]): Active
microsomal CLint at 1 µM [24]: 197 µL/min/mg
half-life at 1 µM [25]: 8.8 min
IC50 (Plasmodium falciparum [12]): 39 nM
Activity (Plasmodium berghei [26]): 47%

Cn1cc2ccnc3c2c1C(=O)C(N)=C3 [MAKALUVAMINE B]
IC50 (HCT-116): > 170 nM
IC50 (XRS6): 80 nM

C[N+]1=C2C=C(N)C(=O)c3[nH]cc(c32)CC1 [MAKALUVAMINE C]
IC50 (HCT-116): > 170 nM
IC50 (XRS6): 80 nM
